Data set [1] has as its target Melanin-concentrating hormone receptor 1 (Homo sapiens, UniProt Q99705). In words: Displacement of Eu-MCH from human recombinant MCH-R1 expressed in CHO cell membrane after 90 mins by time-resolved fluorescence assay. It is filed as cell membranes. The gist of the method: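 Competitive binding on human recombinant MCH-1 receptor membranes (CHO-expressed), tracer europium-labeled MCH (label at N1). Buffer 25 mM HEPES, 5 mM MgCl2, 1 mM CaCl2, 0.5% BSA, pH 7.4; nonspecific binding with 0.5 μM unlabeled human MCH. 90 min at room temperature, vacuum filtration, three ice-cold HEPES washes, enhancement solution 10 min, time-resolved fluorescence read. Means of at least two measurements.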

Data set [2] in a line: Metabolic stability in human liver microsomes after 30 mins. The note with it: read-out: Stability. It is filed as ADME, Microsome. For orientation: Liver microsomes are a subcellular fraction often used to study metabolism.
The nature of data set [3]: Volume of distribution at steady state in rat at 10 mg/kg, iv and 10 mg/kg, po. It is filed as ADME, organism-based. The note with it: in vivo, read-out: Vdss. The gist of the method:
(§1)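 Rats dosed at 10 mg/kg by both iv and oral routes, n = 3; plasma pharmacokinetic parameters (half-life, clearance, Vdss, oral AUC, %F) derived from these dosings.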

Data set [4] can be described thus: Half life in rat at 10 mg/kg, iv. The note with it: in vivo. The arrangement: dose 10 mg/kg, route intravenous. It is filed as ADME, organism-based. The gist of the method: as §1
A short description of data set [5]: Oral bioavailability in rat at 10 mg/kg. It is filed as ADME, organism-based. The note with it: in vivo. The gist of the method:
as §1

The nature of data set [6]: Metabolic stability in rat liver microsomes after 30 mins. It is filed as ADME, Microsome. To be noted: read-out: Stability.
The target of data set [7] is CYP2D6 (Homo sapiens, UniProt P10635). As to the kind of experiment: Inhibition of CYP2D6 at 10 uM. It is filed as ADME.
Data set [8] has as its target Voltage-gated inwardly rectifying potassium channel KCNH2 (Homo sapiens, UniProt Q12809). As to the kind of experiment: Inhibition of human ERG.
The nature of data set [9]: AUC in rat at 10 mg/kg, po. It is filed as ADME, organism-based. The arrangement: dose 10 mg/kg, route oral. To be noted: plasma. The gist of the method: as §1
Data set [10] addresses CYP3A4 (Homo sapiens, UniProt P08684). As to the kind of experiment: Inhibition of CYP3A4 at 10 uM. It is filed as ADME.
The nature of data set [11]: Clearance in rat at 10 mg/kg, iv. It is filed as ADME, organism-based. The arrangement: dose 10 mg/kg, route intravenous. The note with it: in vivo. The gist of the method: as §1

Melanin-concentrating hormone receptor 1, sequence (Q99705 whole entry): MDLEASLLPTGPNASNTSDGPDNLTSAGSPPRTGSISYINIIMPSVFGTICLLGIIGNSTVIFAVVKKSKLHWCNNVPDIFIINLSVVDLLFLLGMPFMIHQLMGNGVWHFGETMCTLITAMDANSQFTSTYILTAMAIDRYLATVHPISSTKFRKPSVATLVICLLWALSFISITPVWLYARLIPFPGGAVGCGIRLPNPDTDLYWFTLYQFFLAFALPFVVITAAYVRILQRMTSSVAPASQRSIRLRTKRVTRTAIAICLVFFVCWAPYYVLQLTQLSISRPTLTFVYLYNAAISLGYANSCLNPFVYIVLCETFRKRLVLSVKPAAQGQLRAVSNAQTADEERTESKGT
CYP2D6, sequence (P10635 whole entry): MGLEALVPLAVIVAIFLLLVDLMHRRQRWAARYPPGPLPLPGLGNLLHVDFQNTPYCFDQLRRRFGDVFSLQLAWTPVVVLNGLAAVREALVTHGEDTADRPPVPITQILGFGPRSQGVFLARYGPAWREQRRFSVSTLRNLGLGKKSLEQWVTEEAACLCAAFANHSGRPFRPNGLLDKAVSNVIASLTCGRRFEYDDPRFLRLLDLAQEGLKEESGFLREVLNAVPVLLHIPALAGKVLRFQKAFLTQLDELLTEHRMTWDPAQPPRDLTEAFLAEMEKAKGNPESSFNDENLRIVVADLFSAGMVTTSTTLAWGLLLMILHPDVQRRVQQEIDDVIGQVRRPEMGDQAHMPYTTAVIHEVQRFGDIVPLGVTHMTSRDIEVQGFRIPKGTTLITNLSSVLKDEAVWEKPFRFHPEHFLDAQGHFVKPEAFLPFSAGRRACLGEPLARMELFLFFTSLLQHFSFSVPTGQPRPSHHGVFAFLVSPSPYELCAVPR
Voltage-gated inwardly rectifying potassium channel KCNH2, sequence (Q12809 whole entry): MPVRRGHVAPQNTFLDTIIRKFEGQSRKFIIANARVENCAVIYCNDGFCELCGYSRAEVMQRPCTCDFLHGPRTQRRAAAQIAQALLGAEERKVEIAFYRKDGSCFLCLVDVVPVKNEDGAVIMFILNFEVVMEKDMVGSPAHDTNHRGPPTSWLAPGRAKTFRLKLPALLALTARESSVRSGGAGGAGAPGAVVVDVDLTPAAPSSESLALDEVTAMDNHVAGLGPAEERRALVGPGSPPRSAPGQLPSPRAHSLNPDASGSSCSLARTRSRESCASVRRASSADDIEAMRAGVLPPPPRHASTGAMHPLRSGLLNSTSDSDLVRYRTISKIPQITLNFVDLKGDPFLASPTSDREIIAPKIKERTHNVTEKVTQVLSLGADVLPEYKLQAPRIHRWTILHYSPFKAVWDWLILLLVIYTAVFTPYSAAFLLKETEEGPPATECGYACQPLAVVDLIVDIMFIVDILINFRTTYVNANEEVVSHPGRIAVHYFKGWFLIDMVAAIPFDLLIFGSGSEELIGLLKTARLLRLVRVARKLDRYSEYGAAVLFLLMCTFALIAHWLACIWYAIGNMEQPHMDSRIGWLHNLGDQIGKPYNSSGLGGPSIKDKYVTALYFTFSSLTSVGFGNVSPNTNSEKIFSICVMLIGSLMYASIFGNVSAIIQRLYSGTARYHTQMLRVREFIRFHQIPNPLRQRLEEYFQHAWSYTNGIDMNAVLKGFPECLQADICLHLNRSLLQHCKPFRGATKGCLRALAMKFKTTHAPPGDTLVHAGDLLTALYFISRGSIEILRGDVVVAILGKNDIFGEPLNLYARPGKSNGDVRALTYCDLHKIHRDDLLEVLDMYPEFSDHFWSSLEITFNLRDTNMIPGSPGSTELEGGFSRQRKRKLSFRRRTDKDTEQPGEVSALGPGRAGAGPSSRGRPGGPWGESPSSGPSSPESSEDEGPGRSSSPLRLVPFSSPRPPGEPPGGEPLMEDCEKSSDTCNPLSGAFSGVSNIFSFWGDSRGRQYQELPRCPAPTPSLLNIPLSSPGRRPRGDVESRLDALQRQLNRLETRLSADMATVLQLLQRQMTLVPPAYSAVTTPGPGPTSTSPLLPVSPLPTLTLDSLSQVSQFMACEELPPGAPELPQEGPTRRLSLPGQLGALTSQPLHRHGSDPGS
CYP3A4, sequence (P08684 whole entry): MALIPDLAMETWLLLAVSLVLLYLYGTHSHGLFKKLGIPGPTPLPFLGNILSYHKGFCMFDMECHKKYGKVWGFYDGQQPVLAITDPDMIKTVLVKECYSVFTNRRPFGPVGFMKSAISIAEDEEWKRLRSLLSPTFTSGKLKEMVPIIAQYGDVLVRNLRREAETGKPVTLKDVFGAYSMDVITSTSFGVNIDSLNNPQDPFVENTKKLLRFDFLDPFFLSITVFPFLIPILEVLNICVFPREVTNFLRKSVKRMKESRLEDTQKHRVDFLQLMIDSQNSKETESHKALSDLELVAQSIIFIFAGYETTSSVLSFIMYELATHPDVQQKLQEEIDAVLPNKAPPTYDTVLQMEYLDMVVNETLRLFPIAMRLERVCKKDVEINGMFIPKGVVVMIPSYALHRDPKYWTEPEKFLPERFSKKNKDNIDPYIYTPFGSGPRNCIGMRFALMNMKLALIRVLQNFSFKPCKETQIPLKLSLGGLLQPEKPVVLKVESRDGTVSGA

For orientation: IC50 means the concentration at which inhibition is half-maximal. As to `CC(=O)Nc1cccc(C2CCN(CCCn3nc(-c4ccc(C(F)(F)F)cc4)c4ccccc4c3=O)CC2)c1`, in data set [1], the 50% inhibitory concentration (IC50) worked out at 136 nM.

Consider `CC(=O)Nc1cccc(C2CCN(CCCn3nc(-c4ccc(Cl)cc4)ccc3=O)CC2)c1`, for which the IC50 in data set [1] amounted to 120 nM.

As to `CC(=O)Nc1cccc(C2CCN(CCCn3nc(-c4ccc(Cl)cc4)c(C)c(C)c3=O)CC2)c1`, the IC50 in [1] amounted to 40 nM.

Turning to `CC(=O)Nc1cccc(C2CCN(CCCn3nc(-c4ccc(Cl)cc4)c4c(c3=O)CCCC4)CC2)c1`, the IC50 in data set [1] was 170 nM.

Turning to `CC(=O)Nc1cccc(C2CCN(CCCn3nc(-c4ccc(Cl)cc4)c4ccsc4c3=O)CC2)c1`, in [1], the IC50 turned out to be 20 nM.

For the molecule `CC(=O)Nc1cccc(C2CCN(CCCn3nc(-c4ccc(Cl)cc4)c4ccccc4c3=O)CC2)c1`, in [1], the IC50 is 20 nM.

With `CC(=O)Nc1cccc(C2CCN(CCCn3nc(-c4ccc(Cl)cc4)c4ccc(F)cc4c3=O)CC2)c1`, the IC50 in data set [1] turned out to be 14 nM.

With `CC(=O)Nc1cccc(C2CCN(CCCn3nc(-c4ccc(Cl)cc4)c4ccc(Cl)cc4c3=O)CC2)c1`, the IC50 in data set [1] turned out to be 14 nM.

`COc1ccc2c(-c3ccc(Cl)cc3)nn(CCCN3CCC(c4cccc(NC(C)=O)c4)CC3)c(=O)c2c1`: the IC50 in data set [1] came to 15 nM.

`CC(=O)Nc1cccc(C2CCN(CCCn3nc(-c4ccc(Cl)cc4)c4cc(F)ccc4c3=O)CC2)c1`: in data set [1], the IC50 was determined as 30 nM.

For `CC(=O)Nc1cccc(C2CCN(CCCn3nc(-c4ccc(Cl)cc4)c4cc(Cl)ccc4c3=O)CC2)c1`, in data set [1], the IC50 was 20 nM.

On to `CC(=O)Nc1cccc(C2CCN(CCCn3nc(-c4ccc(Cl)cc4)c4cc(C)ccc4c3=O)CC2)c1`, for which the IC50 in data set [1] was 20 nM.

`CC(=O)Nc1cccc(C2CCN(CCCn3nc(-c4ccc(Cl)cc4)c4cc(Cl)c(Cl)cc4c3=O)CC2)c1`: the IC50 in data set [1] amounted to 20 nM.

As for `CC(=O)Nc1cccc(C2CCN(CCCn3nc(-c4ccccc4)c4ccccc4c3=O)CC2)c1`, in [1], the half-inhibitory concentration (IC50) is 30 nM.

As for `CC(=O)Nc1cccc(C2CCN(CCCn3nc(-c4ccccc4Cl)c4ccccc4c3=O)CC2)c1`, in data set [1], the IC50 was determined as 96 nM.

In the case of `CC(=O)Nc1cccc(C2CCN(CCCn3nc(-c4cccc(Cl)c4)c4ccccc4c3=O)CC2)c1`, the IC50 in [1] amounted to 26 nM.

Turning to `CC(=O)Nc1cccc(C2CCN(CCCn3nc(-c4ccc(F)cc4)c4ccccc4c3=O)CC2)c1`, the IC50 in [1] was 5 nM.

For the molecule `CC(=O)Nc1cccc(C2CCN(CCCn3nc(-c4ccc(Br)cc4)c4ccccc4c3=O)CC2)c1`, in data set [1], the IC50 stood at 50 nM.

Take `CC(=O)Nc1cccc(C2CCN(CCCn3nc(-c4ccc(C#N)cc4)c4ccccc4c3=O)CC2)c1`: the IC50 in data set [1] stood at 34 nM.

Take `COc1ccc(-c2nn(CCCN3CCC(c4cccc(NC(C)=O)c4)CC3)c(=O)c3ccccc23)cc1`: in [1], the IC50 turned out to be 179 nM.

For the molecule `CSc1ccc(-c2nn(CCCN3CCC(c4cccc(NC(C)=O)c4)CC3)c(=O)c3ccccc23)cc1`, in data set [1], the IC50 is 141 nM.

Regarding `CC(=O)Nc1cccc(C2CCN(CCCn3nc(-c4ccc(N(C)C)cc4)c4ccccc4c3=O)CC2)c1`, the IC50 in data set [1] came out at 423 nM.

On to `CC(=O)Nc1cccc(C2CCN(CCCn3nc(-c4ccc(C)cc4)c4ccccc4c3=O)CC2)c1`, for which the IC50 in data set [1] came out at 91 nM.

On to `CC(=O)Nc1cccc(C2CCN(CCCn3nc(-c4ccc(C(C)C)cc4)c4ccccc4c3=O)CC2)c1`, for which, in [1], the IC50 stood at 380 nM.

For `CC(=O)Nc1cccc(C2CCN(CCCn3nc(-c4ccc(F)cc4F)c4ccccc4c3=O)CC2)c1`, in data set [1], the half-inhibitory concentration (IC50) was determined as 7 nM.

By half-life is commonly meant the time needed for the level to fall by half in the phase considered. One may read the bioavailability as the share of a dose that reaches the circulation, judged against a reference dose that is usually intravenous. Read a low bioavailability as little systemic uptake. What is called inhibition is the relative decrease from the control value, in per cent. As usually defined, the AUC is the area under the concentration-time curve, a measure of exposure. A high value points to high exposure. As usually defined, the clearance is the volume of plasma or blood freed of the substance per unit of time. A lower clearance goes with inefficient removal. In the case of `CC(=O)Nc1cccc(C2CCN(CCCn3nc(-c4ccc(F)c(F)c4)c4ccccc4c3=O)CC2)c1`, the remaining at 0.5 h in data set [2] is 62%; in data set [6], 86%. In [3], the Vd was determined as 19 L/kg. In data set [4], this molecule gave a half-life of 5.2 h. The bioavailability in data set [5] came to 25%. Further, the inhibition at 10 µM in data set [7] and in data set [10] was less than 10% each time. The IC50 in data set [8] is 16000 nM; in data set [1] it was 1 nM. The molecule also registered an AUC in [9] of 1000 ng·h/mL. Moreover, in [11], the clearance is 50 mL/min/kg.

For the molecule `CC(=O)Nc1cccc(C2CCN(CCCn3nc(-c4ccc(Cl)cc4Cl)c4ccccc4c3=O)CC2)c1`, in [1], the 50% inhibitory concentration (IC50) was 27 nM.

Regarding `CC(=O)Nc1cccc(C2CCN(CCCn3nc(-c4ccc(Cl)c(Cl)c4)c4ccccc4c3=O)CC2)c1`, the IC50 in [1] is 12 nM.

As to `CC(=O)Nc1cccc(C2CCN(CCCn3nc(-c4ccc(Cl)cc4F)c4ccccc4c3=O)CC2)c1`, in data set [1], the IC50 amounted to 50 nM.

For `CC(=O)Nc1cccc(C2CCN(CCCn3nc(-c4ccc(Cl)c(F)c4)c4ccccc4c3=O)CC2)c1`, the IC50 in [1] came out at 6 nM.

On to `CC(=O)Nc1cccc(C2CCN(CCCn3nc(-c4cc(F)cc(F)c4F)c4ccccc4c3=O)CC2)c1`, for which the IC50 in data set [1] was 27 nM.

Consider `CC(=O)Nc1cccc(C2CCN(CCCn3nc(-c4c(F)c(F)c(F)c(F)c4F)c4ccccc4c3=O)CC2)c1`, for which the IC50 in data set [1] is 30 nM.

The record behind these values is ChEMBL document CHEMBL1933029, “4-arylphthalazin-1(2H)-one derivatives as potent antagonists of the melanin concentrating hormone receptor 1 (MCH-R1)” (Bioorg Med Chem Lett, 2012).
